Measured values as given in article PMC11551477 (Pharmacology Research & Perspectives, 2024).
Where two headings read alike, the source gives them in different places.

Assays:
[1] = Post hoc estimates of steady-state PK parameters from the PopPK final model; format: in vivo, human (Japanese pediatric patients and adult population); conditions: for CLss/F (apparent total body clearance at steady state) / Dose‐normalized AUCτ,ss / Dose‐normalized C max,ss: fed, mean ± SD
Procedure, shortened: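 Steady-state parameters were derived by post hoc estimation from the final PopPK model, assuming each study's dose given once daily to fed subjects. Pediatric estimates used the original maintenance doses: 20 mg for <40 kg and 40 mg for ≥40 kg. CL/F was also expressed per body weight. Outputs were CLss/F, Cmax,ss and AUCτ,ss, compared with the adult population.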

[2] = cited from earlier work
[3] = standard NCA analysis; cited from earlier work
[4] = Integrated PopPK analysis; format: in vivo, human (Japanese pediatric patients and adult population)
Procedure, shortened: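 Plasma concentrations (2611 samples, 142 Japanese subjects) were pooled from six oral-dosing studies: pediatric patients aged 6–18 y on once-daily doses for 52 weeks, healthy adult males, and fed adults with normal, mild or moderately impaired renal function. Assays were LC–MS/MS (LLOQ 0.5 ng/mL) or HPLC (LLOQ 4 ng/mL). Points with |CWRES| >6 were excluded. Model: linear two-compartment, first-order absorption with lag and first-order elimination. Covariate selection was forward (p<.05) then backward (p<.01), with condition number ≤1000. Evaluation used bootstrap and pc-VPC.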

[5] = healthy Japanese adult males, NCA; cited from earlier work
[6] = tested on: hyperuricemia including gout; conditions: pediatric patients weighing <40 kg and ≥40 kg; cited from earlier work
[7] = cited from earlier work; remark: listed apart in the source
[8] = 20 mg repeated, fed, NCA, cited from earlier work
[9] = tested on: plasma protein (mainly albumin); conditions: binds mainly to albumin; cited from earlier work
[10] = adult population (n = 113), 10–160 mg once daily
[11] = pediatric patients <40 kg (n = 10), 20 mg once daily
[12] = pediatric patients weighing <40 kg vs adult population
[13] = pediatric patients weighing ≥40 kg vs adult population
[14] = pediatric patients ≥40 kg (n = 19), 40 mg once daily
[15] = fed vs fasted, present PopPK analysis
[16] = final PopPK model, fixed effect
[17] = mild dysfunction group (CLCr-based)
[18] = moderate renal dysfunction group (CLCr-based)

Cc1nc(-c2ccc(OCC(C)C)c(C#N)c2)sc1C(=O)O [febuxostat]
CLss/F (apparent total body clearance at steady state) [1, 10]: 8.27 ± 2.00 L/h
Dose‐normalized AUCτ,ss [1, 10]: 128 ± 32 ng·h/mL/mg
Dose‐normalized C max,ss [1, 10]: 30.2 ± 10.6 ng/mL/mg
CL/F adjusted by body weight (post hoc estimate), males vs females ([1]; children or adults, Figure S2): no clear difference
CLss/F (apparent total body clearance at steady state) [1, 11]: 4.28 ± 1.20 L/h
Dose‐normalized AUCτ,ss [1, 11]: 251 ± 72 ng·h/mL/mg
Dose‐normalized C max,ss [1, 11]: 42.7 ± 7.6 ng/mL/mg
CLss/F relative to the adult population [1, 12]: 0.52 fold
Dose‐normalized AUCτ,ss relative to the adult population [1, 12]: 1.96 fold
Dose‐normalized C max,ss relative to the adult population [1, 12]: 1.41 fold
CLss/F relative to the adult population [1, 13]: 0.80 fold
Dose‐normalized AUCτ,ss relative to the adult population [1, 13]: 1.38 fold
Dose‐normalized C max,ss relative to the adult population [1, 13]: 1.18 fold
CLss/F (apparent total body clearance at steady state) [1, 14]: 6.59 ± 2.45 L/h
Dose‐normalized AUCτ,ss [1, 14]: 176 ± 75 ng·h/mL/mg
Dose‐normalized C max,ss [1, 14]: 35.7 ± 10.4 ng/mL/mg
Solubility (in words) [2]: poorly soluble
Effect of sex on PK [3]: no notable effect
Between-subject variability of CL/F, CV (%) ([4]; CV = SQRT(EXP(ω^2)–1) × 100): 26.2%
Between-subject variability of Ka, CV (%) ([4]; CV = SQRT(EXP(ω^2)–1) × 100): 306.3%
Between-subject variability of Q/F, CV (%) ([4]; CV = SQRT(EXP(ω^2)–1) × 100): 71.3%
Between-subject variability of V2/F, CV (%) ([4]; CV = SQRT(EXP(ω^2)–1) × 100): 25.7%
Between-subject variability of V3/F, CV (%) ([4]; CV = SQRT(EXP(ω^2)–1) × 100): 54.4%
Residual variability, CV (%) ([4]; CV = σ × 100): 36.9%
ALAG1, Bootstrap Median ([4]; bootstrap, 1000 simulations): 0.438 h
ALAG1, Bootstrap parameter estimate Mean ± SE ([4]; bootstrap, 1000 simulations): 0.441 ± 0.0210 h
CL/F, Bootstrap Median ([4]; bootstrap, 1000 simulations): 6.52 L/h
CL/F, Bootstrap parameter estimate Mean ± SE ([4]; bootstrap, 1000 simulations): 6.52 ± 0.197 L/h
CLEGFR, Bootstrap Median ([4]; bootstrap, 1000 simulations): 0.326
CLEGFR, Bootstrap parameter estimate Mean ± SE ([4]; bootstrap, 1000 simulations): 0.326 ± 0.0586
CLWGT, Bootstrap Median ([4]; bootstrap, 1000 simulations): 0.580
CLWGT, Bootstrap parameter estimate Mean ± SE ([4]; bootstrap, 1000 simulations): 0.589 ± 0.130
F1 (FED), Bootstrap Median ([4]; bootstrap, 1000 simulations): 0.839
F1 (FED), Bootstrap parameter estimate Mean ± SE ([4]; bootstrap, 1000 simulations): 0.838 ± 0.0274
Ka, Bootstrap Median ([4]; bootstrap, 1000 simulations): 3.51 h⁻¹
Ka, Bootstrap parameter estimate Mean ± SE ([4]; bootstrap, 1000 simulations): 4.24 ± 2.78 h⁻¹
Q/F, Bootstrap Median ([4]; bootstrap, 1000 simulations): 1.79 L/h
Q/F, Bootstrap parameter estimate Mean ± SE ([4]; bootstrap, 1000 simulations): 1.78 ± 0.127 L/h
V2/F, Bootstrap Median ([4]; bootstrap, 1000 simulations): 19.4 L
V2/F, Bootstrap parameter estimate Mean ± SE ([4]; bootstrap, 1000 simulations): 19.4 ± 0.792 L
V3/F, Bootstrap Median ([4]; bootstrap, 1000 simulations): 15.6 L
V3/F, Bootstrap parameter estimate Mean ± SE ([4]; bootstrap, 1000 simulations): 15.5 ± 0.822 L
σ ^2, Bootstrap Median ([4]; bootstrap, 1000 simulations): 0.135
σ ^2, Bootstrap parameter estimate Mean ± SE ([4]; bootstrap, 1000 simulations): 0.135 ± 0.00823
ω Ka ^2, Bootstrap Median ([4]; bootstrap, 1000 simulations): 2.37
ω Ka ^2, Bootstrap parameter estimate Mean ± SE ([4]; bootstrap, 1000 simulations): 2.60 ± 0.908
ω Q/F ^2, Bootstrap Median ([4]; bootstrap, 1000 simulations): 0.409
ω Q/F ^2, Bootstrap parameter estimate Mean ± SE ([4]; bootstrap, 1000 simulations): 0.414 ± 0.0686
ω Q/F‐V3/F ^2, Bootstrap Median ([4]; bootstrap, 1000 simulations): 0.302
ω Q/F‐V3/F ^2, Bootstrap parameter estimate Mean ± SE ([4]; bootstrap, 1000 simulations): 0.304 ± 0.0507
ω V2/F ^2, Bootstrap Median ([4]; bootstrap, 1000 simulations): 0.0633
ω V2/F ^2, Bootstrap parameter estimate Mean ± SE ([4]; bootstrap, 1000 simulations): 0.0648 ± 0.0188
ω V3/F ^2, Bootstrap Median ([4]; bootstrap, 1000 simulations): 0.251
ω V3/F ^2, Bootstrap parameter estimate Mean ± SE ([4]; bootstrap, 1000 simulations): 0.254 ± 0.0511
Reduction of AUCτ,ss in the fed group [4, 15]: 16.2%
Reduction of C max,ss in the fed group [4, 15]: 16.2%
Reduction of relative bioavailability in the fed group [4, 15]: 16.2%
σ ^2 (exponential error), residual variability, Estimate ([4]; final PopPK model): 0.136
ω CL/F‐V2/F ^2 (covariance, correlation variability), Estimate ([4]; final PopPK model): 0.0483
ω Ka ^2 (between-subject variability), Estimate ([4]; final PopPK model): 2.34
ω Q/F ^2 (between-subject variability), Estimate ([4]; final PopPK model): 0.411
ω Q/F‐V3/F ^2 (covariance, correlation variability), Estimate ([4]; final PopPK model): 0.307
ω V2/F ^2 (between-subject variability), Estimate ([4]; final PopPK model): 0.0638
ω V3/F ^2 (between-subject variability), Estimate ([4]; final PopPK model): 0.259
ω CL/F ^2 (between-subject variability), Estimate ([4]; final PopPK model, exponential error model): 0.0662
ALAG1 (absorption lag time), Estimate [4, 16]: 0.437 h
Ka (first-order absorption rate constant), Estimate [4, 16]: 3.43 h⁻¹
CLWGT (covariate for effect of body weight on CL/F), Estimate ([4]; final PopPK model, power function exponent, centered at 60.6 kg): 0.584
CLEGFR (covariate for effect of eGFR on CL/F), Estimate ([4]; final PopPK model, power function exponent, centered at 98.6 mL/min/1.73 m^2): 0.324
Vd/F ([4]; human, plasma, oral): 19.4 L
AUCinf lower in the fed group than in the fasted group [5]: 18%
C max lower in the fed group than in the fasted group [5]: 28%
Efficacy in pediatric patients compared with adults [6]: as effective
Tolerability in pediatric patients compared with adults [6]: well tolerated
Eliminated as unchanged drug through the urine [7]: < 5%
Increase of AUCτ,ss vs normal renal function group [8, 17]: 52.5%
Steady‐state plasma C max,ss vs normal renal function group [8, 17]: did not differ noticeably
Increase of AUCτ,ss vs normal renal function group [8, 18]: 67.6%
Increase of C max,ss vs normal renal function group [8, 18]: 25.5%
Plasma protein binding rate [9]: approximately 99%
